ChEMBL document CHEMBL1152570, “Discovery of a series of acrylic acids and their derivatives as chemical leads for selective EP3 receptor antagonists” (Bioorg Med Chem, 2009)

How the values were obtained:
[1] = biological target: Prostaglandin E2 receptor EP2 subtype (Mus musculus, UniProt Q62053); assay: Displacement of [3H]PGE2 from mouse EP2 receptor expressed in CHO cells by liquid scintillation counting; type: cell-based
Summary of the method: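 Membranes from CHO cells stably expressing the receptor, incubated with 2.5 nM [3H]PGE2 plus test compound over a concentration range. Buffer: 10 mM KH2PO4-KOH, 1 mM EDTA, 10 mM MgCl2, 0.1 mM NaCl, pH 6.0. Run at 25 °C for 60 min. Stopped by GF/B filtration with ice-cold buffer wash, then scintillation counted. Excess unlabeled PGE2 defined nonspecific binding. IC50 taken from the regression curve; Ki = IC50/(1+[L]/Kd).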

[2] = biological target: T1, Prostaglandin E2 receptor EP3 subtype (Mus musculus, UniProt P30557); assay: Antagonist activity at mouse EP3alpha receptor expressed in CHo cells assessed as inhibition of PGE2-stimulated intracellular calcium concentration; type: functional, cell-based
T1 sequence (P30557 whole entry): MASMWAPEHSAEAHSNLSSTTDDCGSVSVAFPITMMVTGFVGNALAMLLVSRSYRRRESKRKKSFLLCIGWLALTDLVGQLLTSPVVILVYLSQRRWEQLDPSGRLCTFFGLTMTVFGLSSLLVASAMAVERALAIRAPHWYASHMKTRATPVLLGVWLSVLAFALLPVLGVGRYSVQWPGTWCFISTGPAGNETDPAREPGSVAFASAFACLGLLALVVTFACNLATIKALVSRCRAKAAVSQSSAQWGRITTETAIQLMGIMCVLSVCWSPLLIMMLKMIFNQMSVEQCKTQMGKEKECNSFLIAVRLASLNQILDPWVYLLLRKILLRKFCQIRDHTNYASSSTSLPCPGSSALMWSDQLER
Summary of the method: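 CHO cells expressing mEP3α were plated at 1×10^4 cells/well and grown 2 days in 10% FBS/αMEM at 37 °C, 5% CO2. Cells were loaded 1 h with 5 µM Fura-2/AM, 20 µM indomethacin and 2.5 mM probenecid. Assay buffer was HBSS with 0.1% BSA, 2 µM indomethacin, 2.5 mM probenecid and 10 mM HEPES, with 1 h dark equilibration at room temperature. Test compound was added with 10 nM PGE2; fluorescence read at 340/380 nm excitation, 500 nm emission. IC50 from percent inhibition of the PGE2 Ca2+ peak.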

[3] = biological target: T2, Prostaglandin E2 receptor EP1 subtype (Mus musculus, UniProt P35375); assay: Displacement of [3H]PGE2 from mouse EP1 receptor expressed in CHO cells by liquid scintillation counting; type: cell-based
T2 sequence (P35375 whole entry): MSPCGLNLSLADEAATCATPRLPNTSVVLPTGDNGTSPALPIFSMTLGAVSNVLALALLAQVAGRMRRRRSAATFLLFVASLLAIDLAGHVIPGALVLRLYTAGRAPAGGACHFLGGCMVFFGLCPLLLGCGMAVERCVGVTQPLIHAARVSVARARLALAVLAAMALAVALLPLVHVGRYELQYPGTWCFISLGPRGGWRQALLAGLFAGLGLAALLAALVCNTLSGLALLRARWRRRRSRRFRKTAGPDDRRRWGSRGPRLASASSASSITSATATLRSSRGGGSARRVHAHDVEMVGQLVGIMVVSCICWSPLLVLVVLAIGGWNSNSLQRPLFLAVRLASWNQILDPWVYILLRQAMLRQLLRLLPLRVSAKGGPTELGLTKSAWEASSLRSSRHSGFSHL
Summary of the method: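 Membranes from CHO cells stably expressing mEP1, incubated with 2.5 nM [3H]PGE2 and varied test compound concentrations. Buffer: 10 mM KH2PO4-KOH, 1 mM EDTA, 10 mM MgCl2, 0.1 mM NaCl, pH 6.0. Run at 25 °C for 20 min. Filtered on GF/B and washed ice-cold before scintillation counting. Nonspecific binding measured with excess cold PGE2. IC50 from regression; Ki via the Cheng–Prusoff form.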

[4] = biological target: Prostaglandin E2 receptor EP4 subtype (Mus musculus, UniProt P32240); assay: Displacement of [3H]PGE2 from mouse EP4 receptor expressed in CHO cells by liquid scintillation counting; type: cell-based
Summary of the method: (§1)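 Mouse EP3α and EP4 CHO membrane binding: 2.5 nM [3H]PGE2 with graded test compound in pH 6.0 KH2PO4-KOH buffer (1 mM EDTA, 10 mM MgCl2, 0.1 mM NaCl), 60 min at 25 °C. Bound ligand collected on GF/B filters, washed with cold buffer, counted by liquid scintillation. Excess unlabeled PGE2 gave nonspecific binding. Ki derived from regression IC50, [L] and Kd.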

[5] = biological target: T1, Prostaglandin E2 receptor EP3 subtype; assay: Displacement of [3H]PGE2 from mouse EP3 receptor expressed in CHO cells by liquid scintillation counting; type: cell-based; summary of the method: as §1
[6] = Total clearance in rat at 10 mg/kg, iv and 10 mg/kg, po; type: ADME, organism-based; details: in vivo
Summary of the method: (§2)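 Rats dosed at 10 mg/kg iv and 10 mg/kg po, compound given as the sodium salt.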

Liver microsomes [7] = assay: Metabolic stability in rat liver microsomes; type: ADME, Microsome
Summary of the method: (§3)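 Human or rat liver microsomes incubated with compound for 15 min at 37 °C; result expressed as percent of intact compound remaining.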

[8] = Oral bioavailability in rat at 10 mg/kg; type: ADME, organism-based; details: in vivo
Summary of the method: (§4)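 Rats dosed orally at 10 mg/kg; compound given as the sodium salt where specified.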

[9] = AUC (0 to 4 hrs) in rat at 10 mg/kg, po; type: ADME, organism-based; parameters: time < 4 hr, dose 10 mg/kg, route oral; details: plasma; summary of the method: as §4
[10] = Cmax in rat at 10 mg/kg, po; type: ADME, organism-based; parameters: dose 10 mg/kg, route oral; details: in vivo; summary of the method: as §4
Liver microsomes [11] = assay: Metabolic stability in human liver microsomes; type: ADME, Microsome; summary of the method: as §3
[12] = Half life in rat at 10 mg/kg, iv and 10 mg/kg, po; type: ADME, organism-based; details: in vivo; summary of the method: as §2
[13] = Volume of distribution at steady state in rat at 10 mg/kg, iv and 10 mg/kg, po; type: ADME, organism-based; details: in vivo, read-out: Vdss; summary of the method: as §2
Cytochrome P450 1A2 = biological target: T3, Cytochrome P450 1A2 (Homo sapiens, UniProt P05177); assay: Inhibition of CYP1A2; type: ADME
T3 sequence (P05177 whole entry): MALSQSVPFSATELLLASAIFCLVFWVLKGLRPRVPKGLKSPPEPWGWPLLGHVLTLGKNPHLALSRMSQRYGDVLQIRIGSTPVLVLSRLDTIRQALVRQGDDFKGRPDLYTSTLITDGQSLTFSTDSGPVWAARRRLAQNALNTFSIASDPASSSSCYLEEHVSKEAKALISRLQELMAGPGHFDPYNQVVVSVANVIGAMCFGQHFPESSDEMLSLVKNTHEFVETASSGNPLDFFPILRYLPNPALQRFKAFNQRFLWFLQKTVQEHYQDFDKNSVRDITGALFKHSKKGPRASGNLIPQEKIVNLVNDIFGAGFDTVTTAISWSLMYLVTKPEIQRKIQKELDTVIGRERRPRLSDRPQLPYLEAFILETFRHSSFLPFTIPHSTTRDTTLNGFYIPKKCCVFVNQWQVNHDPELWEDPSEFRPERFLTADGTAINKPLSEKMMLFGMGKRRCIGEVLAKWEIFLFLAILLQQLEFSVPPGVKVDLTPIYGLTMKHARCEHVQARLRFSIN

Cytochrome P450 2C9 = Cytochrome P450 2C9 (Homo sapiens, UniProt P11712); assay: Inhibition of CYP2C9; type: ADME
Cytochrome P450 2C19 = Cytochrome P450 2C19 (Homo sapiens, UniProt P33261); assay: Inhibition of CYP2C19; type: ADME
Cytochrome P450 2D6 = Cytochrome P450 2D6 (Homo sapiens, UniProt P10635); assay: Inhibition of CYP2D6; type: ADME
Cytochrome P450 3A4 = Cytochrome P450 3A4 (Homo sapiens, UniProt P08684); assay: Inhibition of CYP3A4; type: ADME
Sequence of Cytochrome P450 3A4 (P08684 whole entry): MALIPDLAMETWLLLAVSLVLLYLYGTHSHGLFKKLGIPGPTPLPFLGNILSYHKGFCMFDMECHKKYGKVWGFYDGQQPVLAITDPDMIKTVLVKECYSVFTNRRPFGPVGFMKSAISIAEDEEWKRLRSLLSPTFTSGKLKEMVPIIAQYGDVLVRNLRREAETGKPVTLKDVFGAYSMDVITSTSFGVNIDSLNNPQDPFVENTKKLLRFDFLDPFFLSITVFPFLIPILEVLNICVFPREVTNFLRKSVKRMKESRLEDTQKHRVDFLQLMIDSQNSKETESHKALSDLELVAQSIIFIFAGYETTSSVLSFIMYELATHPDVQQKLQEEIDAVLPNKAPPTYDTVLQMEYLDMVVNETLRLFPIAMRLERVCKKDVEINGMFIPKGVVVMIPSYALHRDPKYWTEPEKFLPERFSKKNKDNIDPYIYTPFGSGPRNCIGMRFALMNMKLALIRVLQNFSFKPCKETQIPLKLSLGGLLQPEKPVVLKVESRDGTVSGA

Sequence of Prostaglandin E2 receptor EP2 subtype (Q62053 whole entry): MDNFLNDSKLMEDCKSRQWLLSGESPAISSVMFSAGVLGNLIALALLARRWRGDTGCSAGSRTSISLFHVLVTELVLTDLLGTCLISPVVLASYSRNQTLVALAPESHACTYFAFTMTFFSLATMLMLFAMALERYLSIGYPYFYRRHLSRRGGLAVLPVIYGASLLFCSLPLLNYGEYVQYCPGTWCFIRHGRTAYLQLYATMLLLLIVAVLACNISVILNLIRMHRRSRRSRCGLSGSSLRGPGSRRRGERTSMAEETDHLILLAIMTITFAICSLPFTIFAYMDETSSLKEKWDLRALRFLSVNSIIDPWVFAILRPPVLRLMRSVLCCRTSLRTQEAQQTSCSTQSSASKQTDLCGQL
Sequence of Prostaglandin E2 receptor EP4 subtype (P32240 whole entry): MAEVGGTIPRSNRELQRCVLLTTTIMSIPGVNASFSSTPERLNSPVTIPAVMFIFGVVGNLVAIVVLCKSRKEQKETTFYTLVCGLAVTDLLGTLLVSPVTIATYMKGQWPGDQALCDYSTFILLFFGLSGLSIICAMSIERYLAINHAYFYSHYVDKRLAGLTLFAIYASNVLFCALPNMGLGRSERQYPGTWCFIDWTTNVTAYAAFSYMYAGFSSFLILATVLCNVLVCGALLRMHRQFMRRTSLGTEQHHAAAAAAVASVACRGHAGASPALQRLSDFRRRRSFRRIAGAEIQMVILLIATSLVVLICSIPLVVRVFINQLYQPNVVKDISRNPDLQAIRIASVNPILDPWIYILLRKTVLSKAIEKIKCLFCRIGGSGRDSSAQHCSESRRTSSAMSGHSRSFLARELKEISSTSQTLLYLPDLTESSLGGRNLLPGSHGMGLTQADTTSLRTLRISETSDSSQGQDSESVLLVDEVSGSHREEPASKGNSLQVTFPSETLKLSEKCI
Sequence of Cytochrome P450 2D6 (P10635 whole entry): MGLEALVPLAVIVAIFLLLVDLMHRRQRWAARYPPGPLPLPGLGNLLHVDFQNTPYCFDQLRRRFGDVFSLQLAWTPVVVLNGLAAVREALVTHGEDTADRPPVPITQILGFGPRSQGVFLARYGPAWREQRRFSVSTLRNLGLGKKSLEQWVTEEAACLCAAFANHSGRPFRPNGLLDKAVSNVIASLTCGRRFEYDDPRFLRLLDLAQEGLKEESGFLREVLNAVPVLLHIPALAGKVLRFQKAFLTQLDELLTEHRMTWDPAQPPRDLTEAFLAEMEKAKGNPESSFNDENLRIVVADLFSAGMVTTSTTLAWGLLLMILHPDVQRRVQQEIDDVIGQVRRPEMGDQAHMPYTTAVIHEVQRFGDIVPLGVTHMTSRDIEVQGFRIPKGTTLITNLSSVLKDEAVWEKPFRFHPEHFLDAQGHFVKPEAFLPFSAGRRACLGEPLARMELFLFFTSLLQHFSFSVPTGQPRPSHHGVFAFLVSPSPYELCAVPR
Sequence of Cytochrome P450 2C9 (P11712 whole entry): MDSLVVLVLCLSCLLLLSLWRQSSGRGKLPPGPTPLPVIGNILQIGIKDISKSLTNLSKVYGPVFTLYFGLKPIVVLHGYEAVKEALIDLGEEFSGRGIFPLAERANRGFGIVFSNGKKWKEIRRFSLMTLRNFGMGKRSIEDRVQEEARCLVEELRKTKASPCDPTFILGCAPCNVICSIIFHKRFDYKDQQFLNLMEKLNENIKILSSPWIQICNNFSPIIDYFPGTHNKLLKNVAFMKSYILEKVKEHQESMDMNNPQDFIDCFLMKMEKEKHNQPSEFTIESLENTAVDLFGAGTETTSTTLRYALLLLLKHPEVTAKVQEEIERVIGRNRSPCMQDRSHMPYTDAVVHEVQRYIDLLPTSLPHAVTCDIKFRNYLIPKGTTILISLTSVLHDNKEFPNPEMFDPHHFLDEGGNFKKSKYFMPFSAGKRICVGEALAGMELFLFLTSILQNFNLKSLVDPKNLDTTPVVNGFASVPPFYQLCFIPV
Sequence of Cytochrome P450 2C19 (P33261 whole entry): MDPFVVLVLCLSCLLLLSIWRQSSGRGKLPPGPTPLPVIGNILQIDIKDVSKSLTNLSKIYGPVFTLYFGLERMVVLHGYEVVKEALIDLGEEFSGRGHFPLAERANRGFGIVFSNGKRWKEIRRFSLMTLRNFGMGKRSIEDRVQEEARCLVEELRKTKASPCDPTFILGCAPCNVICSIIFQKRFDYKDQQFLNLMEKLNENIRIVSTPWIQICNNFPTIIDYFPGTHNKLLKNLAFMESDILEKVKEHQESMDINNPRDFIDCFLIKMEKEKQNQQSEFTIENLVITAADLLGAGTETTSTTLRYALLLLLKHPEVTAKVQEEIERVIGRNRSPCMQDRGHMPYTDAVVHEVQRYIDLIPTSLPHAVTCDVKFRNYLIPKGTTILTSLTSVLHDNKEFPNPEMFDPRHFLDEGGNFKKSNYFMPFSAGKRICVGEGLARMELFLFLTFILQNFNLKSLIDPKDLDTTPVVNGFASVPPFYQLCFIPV

Row | Structure (SMILES) | Ki [1] | IC50 [2] | Ki [3] | Ki [4] | Ki [5] | also measured
1 | O=C(O)/C=C/c1ccc(COc2ccccc2)cc1OCCc1ccc2ccccc2c1 | 9200 nM | 140 nM | > 10000 nM | 2600 nM | 130 nM | 
2 | COc1ccc(/C=C/C(=O)O)c(OCCC2(C)CCc3c(C)c(O)c(C)c(C)c3O2)c1 (configuration not stated) | 6800 nM | > 10000 nM | > 10000 nM | 920 nM | > 10000 nM | 
3 | O=C([O-])CCc1ccc(Cn2cccn2)cc1OCCc1ccc2ccccc2c1.[Na+] |  |  |  |  |  | clearance [6]: 2.77 mL/min/kg; Stability (Liver microsomes [7]): 73%; bioavailability [8]: 53%; AUC(0-t) at 4 h [9]: 22900 ng·h/mL; Cmax [10]: 8320 ng/mL; Stability (Liver microsomes [11]): 100%; half-life [12]: 2.93 h; Vd [13]: 0.538 L/kg
4 | Cc1c(C)c2c(c(C)c1O)CCC(C)(CCOc1cc(Cn3ccnc3)ccc1/C=C/C(=O)O)O2 (configuration not stated) | > 10000 nM | 600 nM | > 10000 nM | > 10000 nM | 63 nM | 
5 | Cc1c(C)c2c(c(C)c1O)CCC(C)(CCOc1ccccc1/C=C/C(=O)O)O2 (configuration not stated) | 1200 nM | 4800 nM | > 10000 nM | 2600 nM | 530 nM | 
6 | O=C(O)/C=C/c1ccc(Cn2ccnc2)cc1OCCc1cc2ccccc2o1 | > 10000 nM | 330 nM | > 10000 nM | 4300 nM | 44 nM | 
7 | O=C(O)/C=C/c1ccc(Cc2cccs2)cc1OCCc1ccc2ccccc2c1 | 2100 nM | 150 nM | > 10000 nM | 2200 nM | 150 nM | 
8 | Cc1ccc(/C=C/C(=O)O)c(OCCC2(C)CCc3c(C)c(O)c(C)c(C)c3O2)c1 (configuration not stated) | 5700 nM | 3100 nM | > 10000 nM | 2200 nM | 940 nM | 
9 | O=C(O)CCCc1ccc(Cn2cccn2)cc1OCCc1ccc2ccccc2c1 | 1800 nM | 460 nM | 4000 nM | 1400 nM | 39 nM | 
10 | O=C(O)C#Cc1ccc(Cn2cccn2)cc1OCCc1ccc2ccccc2c1 | > 10000 nM | 1200 nM | > 10000 nM | 2900 nM | 99 nM | 
11 | O=C(O)/C=C/c1ccc(Cn2cccn2)cc1OCCc1ccc2ccccc2c1 | 3300 nM | 73 nM | 2900 nM | 670 nM | 12 nM | IC50 (Cytochrome P450 1A2): > 30000 nM; IC50 (Cytochrome P450 2C9): 12800 nM; IC50 (Cytochrome P450 2C19): 30000 nM; IC50 (Cytochrome P450 2D6): > 30000 nM; IC50 (Cytochrome P450 3A4): > 30000 nM
12 | O=C(O)COCc1ccc(Cn2cccn2)cc1OCCc1ccc2ccccc2c1 | 1300 nM | 540 nM | > 10000 nM | > 10000 nM | 210 nM | 
13 | O=C([O-])/C=C/c1ccc(Cn2cccn2)cc1OCCc1ccc2ccccc2c1.[Na+] |  |  |  |  |  | Stability (Liver microsomes [7]): 72%; AUC(0-t) at 4 h [9]: 1360 ng·h/mL; Cmax [10]: 943 ng/mL; Stability (Liver microsomes [11]): 100%
14 | O=C(O)/C=C/c1ccc(Cn2ccnc2)cc1OCCCOc1ccccc1 | > 10000 nM | 3000 nM | > 10000 nM | > 10000 nM | 280 nM | 
15 | O=C(O)/C=C/c1ccc(Cn2ccnc2)cc1OCCc1ccc2ccccc2c1 | > 10000 nM | 50 nM | > 10000 nM | 2200 nM | 16 nM | IC50 (Cytochrome P450 1A2): < 1000 nM; IC50 (Cytochrome P450 2C9): < 1000 nM; IC50 (Cytochrome P450 2C19): < 1000 nM; IC50 (Cytochrome P450 2D6): 4400 nM; IC50 (Cytochrome P450 3A4): < 1000 nM
16 | O=C(O)/C=C/c1ccc(Cn2ccnc2)cc1OCCCCOc1ccccc1 | > 10000 nM | 3500 nM | > 10000 nM | > 10000 nM | 220 nM | 
17 | O=C(O)/C=C/c1ccc(OCc2ccccc2)cc1OCCc1ccc2ccccc2c1 | 1200 nM | 1500 nM | > 10000 nM | > 10000 nM | 850 nM | 
18 | O=C(O)COc1ccc(Cn2cccn2)cc1OCCc1ccc2ccccc2c1 | > 10000 nM | 2600 nM | > 10000 nM | > 10000 nM | 260 nM | 
19 | O=C(O)/C=C/c1ccc(Cc2ccccc2)cc1OCCc1ccc2ccccc2c1 | > 10000 nM | 400 nM | > 10000 nM | 2100 nM | 130 nM | 
20 | O=C(O)/C=C/c1ccc(CN2CCCC2=O)cc1OCCc1ccc2ccccc2c1 | 5900 nM | 580 nM | 6400 nM | 2300 nM | 110 nM | 
21 | O=C(O)CCc1ccc(Cn2cccn2)cc1OCCc1ccc2ccccc2c1 | 2800 nM | 22 nM | 7100 nM | 1100 nM | 12 nM | IC50 (Cytochrome P450 1A2): > 30000 nM; IC50 (Cytochrome P450 2C9): 30000 nM; IC50 (Cytochrome P450 2C19): > 30000 nM; IC50 (Cytochrome P450 2D6): > 30000 nM; IC50 (Cytochrome P450 3A4): > 30000 nM
